The values below come from ChEMBL document CHEMBL1122551, “Bis(m-nitrophenyl) and bis(p-nitrophenyl) esters and the phosphorodiamidate of thymidine 5'-phosphate as potential sources of intracellular thymidine 5'-phosphate in mouse cells in culture” (J Med Chem, 1984).

Data set [1] is described as follows: Time for hydrolysis of half the starting material was studied at a temperature of 27 degrees celsius and aqueous 50 mM phosphate + 10 % p-dioxane (pH 7.6) as medium. Particulars: phosphate buffer with 10% p-dioxane. It is filed as ADME. In short, it runs like this:
(§1)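 Hydrolysis in aqueous 50 mM potassium phosphate, pH 7.6, starting at 0.05 mM substrate. Nitrophenol release was followed spectrophotometrically at 400 nm. Half-life is the time for hydrolysis of half the starting material.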

Data set [2] can be described thus: Time for hydrolysis of half the starting material was studied at a temperature of 23 degrees celsius and aqueous 50 mM phosphate + 10 % p-dioxane (pH 7.6) as medium. It is filed as ADME, Rattus norvegicus. Particulars: phosphate buffer with 10% p-dioxane. Put shortly: as §1
The test system of data set [3] is LM. Kind of data set: Rate of incorporation of [3H]- into DNA fraction of mouse LM(TK-) cells after 19h of pre-incubation, expressed as cpm 1/(10e6 cells) 1/h. It is filed as functional. Put shortly:
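LM(TK-) thymidine-kinase-deficient mouse fibroblasts in DMEM with 10% FBS at 37 °C in 5% CO2. Cells were exposed to [methyl-3H]-labeled compound at 0.9 μM and 1 μCi/mL (0.5% EtOH) for 19 h. Acid-insoluble 3H was counted on CCl3CO2H-washed filters. Rate was expressed per 10^6 cells per hour, using Coulter counts.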

Data set [4] can be described thus: Time for hydrolysis of half the starting material was studied at a temperature of 37 degrees celsius and aqueous 50 mM phosphate (pH 6) as medium. The class given is ADME. Particulars: phosphate buffer. Put shortly: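 Stability in 50 mM potassium phosphate at pH 7.6 or 6.0, 37 °C, followed by paper electrophoresis for up to 72 h. Half-life is the time for hydrolysis of half the starting material.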

The nature of data set [5]: Time for hydrolysis of half the starting material was studied at a temperature of 37 degrees celsius and aqueous 50 mM phosphate + 10 % p-dioxane (pH 7.6) as medium(d=no hydrolysis after 72 h). It is filed as ADME. The conditions noted are these: phosphate buffer with 10% p-dioxane.
A short description of data set [6]: Time for hydrolysis of half the starting material was studied at a temperature of 27 degrees celsius and aqueous 50 mM phosphate (pH 7.6) as medium. It is filed as ADME. The conditions noted are these: phosphate buffer. In short, it runs like this:
as §1

For data set [7], the system named is LM. The experiment in a line: Rate of incorporation of [3H]-into DNA fraction of mouse LM(TK-) cells after 2 hr of pre-incubation, expressed as cpm 1/(10e6 cells) 1/h. It is filed as functional. In short, it runs like this: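 LM(TK⁻) mouse L fibroblasts (thymidine-kinase deficient) in DMEM with 10% FBS, 37 °C, 5% CO2. Seeded in 6-cm dishes and grown overnight. Medium replaced with 0.017 μM [1',2',5-³H]-2'-deoxycytidine at 1 μCi/mL, 0.5% EtOH, for 2 h. Cells trypsinized, filter-collected, washed with 5% CCl3CO2H and 70% ethanol, then scintillation-counted. Zero-time blanks taken; cells per dish counted by Coulter.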

As a reminder, the half-life is the time in which the quantity being followed falls by half. As to `CCOP(=O)(Oc1ccc([N+](=O)[O-])cc1)Oc1ccc([N+](=O)[O-])cc1`, in data set [1], the half-life was 2 h.

`Cc1cn([C@H]2C[C@H](O)[C@@H](COP(=O)(Oc3cccc([N+](=O)[O-])c3)Oc3cccc([N+](=O)[O-])c3)O2)c(=O)[nH]c1=O`: in data set [2], the half-life was 4.75 h. For the same compound, in the data set with LM [3], the Activity is recorded as 18.1.

Consider `Cc1cn([C@H]2C[C@H](O)[C@@H](COP(N)(N)=O)O2)c(=O)[nH]c1=O`, for which the half-life in data set [4] and in data set [5] was over 72 h in each case.

As to `Cc1cn([C@H]2C[C@H](O)[C@@H](COP(=O)(Oc3ccc([N+](=O)[O-])cc3)Oc3ccc([N+](=O)[O-])cc3)O2)c(=O)[nH]c1=O`, the half-life in data set [6] is 0.83 h; in data set [1], 0.58 h.

As for `Cc1cn([C@H]2C[C@H](O)[C@@H](COP(=O)(O)Oc3cccc([N+](=O)[O-])c3)O2)c(=O)[nH]c1=O`, in the data set with LM [3], the Activity was determined as 37.6.

On to `Nc1ccn([C@H]2C[C@H](O)[C@@H](CO)O2)c(=O)n1` [DOXECITINE], for which, in the data set on LM [7], the Activity came out at 21960.

The compound `Cc1cn([C@H]2C[C@H](O)[C@@H](CO)O2)c(=O)[nH]c1=O` [DOXRIBTIMINE] displayed an Activity in the data set on LM [3] of 53.
